This is one part of a sample in which hits are shown more often than they occur.
Hep lipid drop: modulators of hepatic lipid droplet formation; inhibition, % at 6.5 µM; AML12 mouse hepatocytes, oleate lipid droplets, BODIPY imaging; AID 1656; actives 0.4% (n = 240,000);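 active = lipid droplet intensity inhibited by at least 50%, with more than 500 cells counted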
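Material: mouse AML12 hepatocyte cell line, fixed after treatment; Timing: compound with oleate, overnight; Technique: high-content imaging of BODIPY-stained droplets and DAPI nuclei; Probe or stimulus: oleate, 100 µM final; Dosing: compound at 6.5 µM only.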
DTT redox prof: compounds producing H2O2 with reducing agent – biochemical, NIH compound library profiling, artefact control for MLSCN library redox annotation, primary screen; DTT-dependent redox cycling H2O2, phenol red/HRP absorbance; 100% = 100 µM peroxide control, 0% = buffer; activation, % at 10 µM; actives 0.03% (n = 200,000);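 active = activation of at least 50% relative to the plate's high and low controls in the primary single-dose screen; inactive = activation below 50%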;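 note: compound incubated with DTT at 0.8 mM final as the reducing agent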
MPTP block: blocks calcium-induced mitochondrial swelling; isolated mouse mitochondria, Ca2+ swelling absorbance, 30 min; inhibition, % at 10 µM; actives 1.4% (n = 360,000); AID 602449;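 active = inhibition of 50% or more, scaled per plate between neutral and stimulator controls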
T cruzi inh: T. cruzi replication inhibition | inhibition, % (no concentration beside the values) | actives 1.4% (n = 300,000) | T. cruzi beta-gal in NIH3T3, luminescence, 90 h;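 active = mean inhibition across valid replicates above about 55%, limit read from the data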;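 note: signal also drops with host cell toxicity which is not excluded here; higher percent means less beta-gal luminescence so fewer parasites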
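Read-out: Parasite load inhibition, % | Test system: Mouse NIH/3T3 fibroblasts infected with β-gal-expressing T. cruzi Tulahuen C4 | Amount: 5,000 cells/well | Medium: DMEM, 2% fetal bovine serum | Signal: GalScreen β-gal luminescence, detergent lysis, 60 min | Timing: 3 h attach, ≥90 h co-culture | Also added: Tulahuen C4 trypomastigotes, 5000/well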
Lmaj promast: inhibitors of Leishmania major promastigote growth; AID 1063; inhibition, % at 10 µM; actives 9% (n = 200,000); Leishmania major promastigotes, resazurin fluorescence viability; in the data active = inhibition above about 50%;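 note: promastigotes grown with compound for 44 hours at 28 °C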
Hits are given with their value; - = inactive; . = no result shown.

SMILES | Hep lipid drop | DTT redox prof | MPTP block | T cruzi inh | Lmaj promast
COC(=O)c1ccccc1-c1ccc(C(c2c(C)[nH][nH]c2=O)c2c(C)[nH][nH]c2=O)o1 | - | - | - | - | 100
O=C(NC1CCCCC1)C(c1ccc(C(F)(F)F)cc1)n1c(=O)c(-c2ccccc2)nc2ccccc21 (centres undefined) | . | . | - | . | .
CC(=O)NC1CC2CCCC(C1)N2Cc1ccc(C)cc1 (centres undefined) | - | . | - | - | .
CCOC(=O)C1(CCCc2ccccc2)CCN(C(=O)COC)CC1 | - | . | - | - | .
COC(=O)c1cccc(NC(=S)Nc2ccccc2Cl)c1 | - | . | - | - | .
COc1ccc2[nH]c(C)c(C(=O)CN3CCN(C/C=C/c4ccccc4)CC3)c2c1 | . | - | - | - | 62
CC(=O)Nc1ccc(NC(=O)CN(c2ccc(F)cc2)S(=O)(=O)c2ccc3c(c2)OCCO3)cc1 | - | - | - | - | -
CN(C)C(CNC(C(=O)Nc1ccc([N+](=O)[O-])cc1Br)c1ccccc1)c1ccccc1 (centres undefined) | - | - | - | - | -
CCN(CC)CC(=O)Nc1ccc([N+](=O)[O-])cc1 | - | - | - | - | -
CC(OC(=O)c1cc(=O)[nH]c2ccccc12)C(=O)N1C(C)CCCC1C (centres undefined) | . | . | - | . | .
C#CCn1c(=NC(=O)c2cc(-c3cccs3)nc3ccccc23)sc2cc(S(N)(=O)=O)ccc21 | - | - | - | - | -
CN1CCC(OC(=O)c2ccc(Cl)cc2Cl)CC1 | - | - | - | 58 | 96
Cc1cc(C)c(S(=O)(=O)NCCCn2ccnc2)cc1C | - | . | - | - | .
O=C(CCCOc1ccc(Cl)cc1Cl)Nc1ccncc1 | - | - | - | - | 98.6
O=C(NCCCCc1ccccc1)c1cccc(NC(=O)C2CC2)c1 | . | . | - | . | .
COCCn1c(-c2ccc(Cl)cc2)cnc1SCC(=O)NCCc1ccc(OC)c(OC)c1 | - | - | - | - | 70
CCN(Cc1nc2ccccc2c(=O)[nH]1)C(=O)c1ccc(C)c(NC(=O)c2ccco2)c1 | . | . | - | . | .
Cc1nc(NCCCN2CCOCC2)c2oc3ccccc3c2n1 | - | - | - | - | 97
CCOc1cccc(OCCOCCN(C)Cc2ccccc2)c1 | - | - | - | - | 79
C[C@H](CO)N1C[C@H](C)[C@@H](CN(C)C(=O)Nc2cccc(F)c2)Oc2ncc(Br)cc2C1=O | . | . | - | . | .
COc1ccc(CCn2c(C)cc(C(=O)CCl)c2C)cc1OC | - | - | - | - | 89
CCOC(=O)C1=C(COC(=O)C2CC(=O)N(c3ccccc3F)C2)NC(=O)NC1C (centres undefined) | . | . | - | . | .
Cn1c(=O)c([N+](=O)[O-])c(Cl)c2ccccc21 | - | - | - | 88 | -
CC(=O)c1ccc(N2CCC(C)CC2)c(F)c1 | - | - | - | - | -
Cc1ccc(N(C(C)C(=O)NCc2ccncc2)S(C)(=O)=O)cc1C (centres undefined) | - | - | - | - | -
SMILES | Hep lipid drop | DTT redox prof | MPTP block | T cruzi inh | Lmaj promast
O=C(Nc1cccnc1)c1cccc(S(=O)(=O)N2CCc3ccccc32)c1 | - | - | - | - | -
COc1ccc(N(C(=O)c2snc(C(N)=O)c2N)C(C(=O)NC2CCCCC2)c2ccc(F)cc2)c(OC)c1 (centres undefined) | - | . | - | - | .
CC(C)(C)OC[C@H](NC(=O)c1[nH]cnc1C(=O)Nc1ccccc1F)C(=O)OC(C)(C)C | . | . | - | . | .
CN(CCCC(=O)Nc1ccncc1)S(=O)(=O)c1ccc(Cl)cc1 | . | - | - | - | 85.6
COc1cccc(NC(=O)Cn2c(=O)c3c(ncn3Cc3ccccc3)n(Cc3ccccc3)c2=O)c1 | - | - | - | - | 69
CN1CCN(CCCc2c3c(cc4c2CCC4)CCC3)CC1 | - | - | - | 62 | -
COc1ccccc1OCCCCCCN1CCOCC1 | - | - | - | - | 89
CCC(NC(=O)c1ccccc1NC(=O)c1ccccc1)C(=O)O (centres undefined) | . | - | - | - | 65
O=C1OC(OC2CCCCC2)(c2ccccc2)c2ccccc21 (centres undefined) | . | - | - | - | -
COc1cc(C(=O)N2CCN(c3ccccn3)CC2)cc(OC)c1OC | - | . | - | - | .
CCN(c1ccccc1)S(=O)(=O)c1ccc(Cl)c(C(=O)OCC(=O)c2[nH]c(C)c(C(C)=O)c2C)c1 | - | - | - | - | 53.1
C/C(=N\NC(N)=O)c1cccc(Cl)c1 | - | - | - | - | 83
Cc1sc2ncnc(Sc3ccccc3C(=O)O)c2c1C | - | - | - | - | -
O=C1C=C(c2ccc(C(=O)O)c(Cl)c2)C[C@@H](c2ccc3c(c2)OCO3)C1 | . | . | - | . | .
CC1=CC2=NC(=O)/C(=C\c3ccc(-c4cccc(Cl)c4)o3)C(=N)N2O1 | - | - | - | - | 58
COc1ccc2[nH]c(CN3CCC(n4nccc4NC(=O)C4CC4)CC3)c(C)c2c1 | - | . | - | - | .
O=C(OCC(=O)N(C1CCCCC1)C1CCCCC1)c1cnccn1 | . | - | - | - | -
O=C(CN1CCN(c2ccc(O)cc2)CC1)Nc1cc(S(=O)(=O)N2CCCCC2)ccc1Cl | - | - | - | - | 98.6
O=c1c2c3c(sc2n(CCN2CCCC2)c(=O)n1Cc1ccco1)CCCCC3 | - | - | - | 57 | 87
Cc1cccc(NC(=S)N(CCCN2CCOCC2)Cc2cn(C)c3ccccc23)c1 | - | - | - | - | 90
Cc1cc(N2CC(C)OC(C)C2)n2cc(-c3ccccc3)nc2n1 (centres undefined) | - | - | - | - | -
O=C(CCN1C(=O)/C(=C/c2ccc(F)cc2)SC1=S)NCCCn1ccnc1 | - | . | - | - | .
CCN(CC)S(=O)(=O)c1ccc(C)c(NC(=O)Cn2cnc3cc([N+](=O)[O-])ccc3c2=O)c1 | - | - | - | 85 | 72
COc1ccc(N2CCN(CCCNC(=O)c3cc4sccc4n3C)CC2)cc1 | . | - | - | - | 81
Cc1cc(OCC(=O)Nc2ccc3oc(-c4ccncc4)nc3c2)ccc1Cl | - | - | - | - | -
SMILES | Hep lipid drop | DTT redox prof | MPTP block | T cruzi inh | Lmaj promast
COc1ccc(/C=N/NC(=O)CN2CCSCC2)cc1C | - | - | - | - | -
CC(C)CCN1CCN(Cc2cccc(-n3cccn3)c2)CC1CCO (centres undefined) | - | - | - | - | 83
CN1CCN(C(=O)C2=NOC3(C2)C(=O)Nc2ccccc23)CC1 (centres undefined) | . | . | - | . | .
CCN1CCc2c(OCC(=O)N3CCc4ccccc43)cccc2C1=O | - | - | . | - | -
Cn1c(=O)c([N+](=O)[O-])c(NCCc2ccccc2)c2ccccc21 | - | - | - | 59 | -
CC(C)=CCCC(C)CN1CCC(N2CCC(C(=O)NC(C)C)CC2)CC1 (centres undefined) | - | - | - | - | 83
Cc1cccc(CCNC(=O)CCNC(=O)Cn2ccc3ccccc3c2=O)c1 | - | - | - | - | -
CCOC(=O)c1cc(CC)sc1NC(=O)Cc1ccccc1 | - | - | - | - | -
